Drawing on ChEMBL document CHEMBL1133522, “Chiral resolution, pharmacological characterization, and receptor docking of the noncompetitive mGlu1 receptor antagonist (+/-)-2-hydroxyimino- 1a, 2-dihydro-1H-7-oxacyclopropa[b]naphthalene-7a-carboxylic acid ethyl ester” (J Med Chem, 2000), this text covers IC50 and inhibition for 7 compounds.

For experiment [1], the target named is T1, Metabotropic glutamate receptor 1 (Homo sapiens, UniProt Q13255). Put plainly: Inhibition of Quisqualate-Induced PI Hydrolysis measured in CHO Metabotropic glutamate receptor 1 Expressing Cells. The experiment is classed as functional. In short, it runs like this: (§1)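 Human mGlu1b receptor, cloned and stably expressed in CHO cells. Inhibition of quisqualate-stimulated phosphoinositol hydrolysis. Each data point is a triplicate measurement from at least three independent experiments, given as mean ± SEM. Four-parameter logistic fit of concentration–response curves gives IC50 with 95% confidence intervals. Highest concentration tested was 30 µM, or 100 µM where solubility allowed.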
Target sequence in this assay (Q13255 whole entry): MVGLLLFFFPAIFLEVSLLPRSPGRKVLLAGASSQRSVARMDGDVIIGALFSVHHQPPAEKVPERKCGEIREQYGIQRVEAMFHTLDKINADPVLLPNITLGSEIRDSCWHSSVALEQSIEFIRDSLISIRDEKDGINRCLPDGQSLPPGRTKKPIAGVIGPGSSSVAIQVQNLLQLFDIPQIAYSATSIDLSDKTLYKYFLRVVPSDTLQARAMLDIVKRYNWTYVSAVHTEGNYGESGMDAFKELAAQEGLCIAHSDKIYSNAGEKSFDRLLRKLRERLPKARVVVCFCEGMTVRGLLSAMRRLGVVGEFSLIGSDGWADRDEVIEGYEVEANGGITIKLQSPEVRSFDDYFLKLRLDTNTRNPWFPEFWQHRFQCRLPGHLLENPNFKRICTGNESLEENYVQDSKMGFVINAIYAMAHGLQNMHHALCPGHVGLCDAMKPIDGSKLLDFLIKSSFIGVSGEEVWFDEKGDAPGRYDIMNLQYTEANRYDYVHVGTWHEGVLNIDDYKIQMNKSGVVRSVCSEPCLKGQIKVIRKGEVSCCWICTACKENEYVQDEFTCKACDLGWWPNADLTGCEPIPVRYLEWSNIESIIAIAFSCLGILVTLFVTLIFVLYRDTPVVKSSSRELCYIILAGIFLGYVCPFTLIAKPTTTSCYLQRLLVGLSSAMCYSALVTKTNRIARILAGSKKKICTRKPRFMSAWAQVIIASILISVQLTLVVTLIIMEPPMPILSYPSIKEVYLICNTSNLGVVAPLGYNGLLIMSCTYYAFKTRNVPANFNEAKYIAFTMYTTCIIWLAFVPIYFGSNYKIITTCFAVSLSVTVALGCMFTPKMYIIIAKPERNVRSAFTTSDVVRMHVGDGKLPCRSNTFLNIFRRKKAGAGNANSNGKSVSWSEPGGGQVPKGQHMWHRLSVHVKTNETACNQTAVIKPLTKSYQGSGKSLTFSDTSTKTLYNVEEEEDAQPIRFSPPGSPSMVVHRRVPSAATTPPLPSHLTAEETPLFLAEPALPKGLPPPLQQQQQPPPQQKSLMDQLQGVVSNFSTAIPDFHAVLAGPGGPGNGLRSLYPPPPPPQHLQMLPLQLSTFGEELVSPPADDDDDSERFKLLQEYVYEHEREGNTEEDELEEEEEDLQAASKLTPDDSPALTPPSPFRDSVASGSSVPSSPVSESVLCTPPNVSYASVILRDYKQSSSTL

Experiment [2] addresses T1, Metabotropic glutamate receptor 1. The conditions noted are these: CHO; 100 uM.
Target sequence in this assay (Q13255 19-1194 limits assumed): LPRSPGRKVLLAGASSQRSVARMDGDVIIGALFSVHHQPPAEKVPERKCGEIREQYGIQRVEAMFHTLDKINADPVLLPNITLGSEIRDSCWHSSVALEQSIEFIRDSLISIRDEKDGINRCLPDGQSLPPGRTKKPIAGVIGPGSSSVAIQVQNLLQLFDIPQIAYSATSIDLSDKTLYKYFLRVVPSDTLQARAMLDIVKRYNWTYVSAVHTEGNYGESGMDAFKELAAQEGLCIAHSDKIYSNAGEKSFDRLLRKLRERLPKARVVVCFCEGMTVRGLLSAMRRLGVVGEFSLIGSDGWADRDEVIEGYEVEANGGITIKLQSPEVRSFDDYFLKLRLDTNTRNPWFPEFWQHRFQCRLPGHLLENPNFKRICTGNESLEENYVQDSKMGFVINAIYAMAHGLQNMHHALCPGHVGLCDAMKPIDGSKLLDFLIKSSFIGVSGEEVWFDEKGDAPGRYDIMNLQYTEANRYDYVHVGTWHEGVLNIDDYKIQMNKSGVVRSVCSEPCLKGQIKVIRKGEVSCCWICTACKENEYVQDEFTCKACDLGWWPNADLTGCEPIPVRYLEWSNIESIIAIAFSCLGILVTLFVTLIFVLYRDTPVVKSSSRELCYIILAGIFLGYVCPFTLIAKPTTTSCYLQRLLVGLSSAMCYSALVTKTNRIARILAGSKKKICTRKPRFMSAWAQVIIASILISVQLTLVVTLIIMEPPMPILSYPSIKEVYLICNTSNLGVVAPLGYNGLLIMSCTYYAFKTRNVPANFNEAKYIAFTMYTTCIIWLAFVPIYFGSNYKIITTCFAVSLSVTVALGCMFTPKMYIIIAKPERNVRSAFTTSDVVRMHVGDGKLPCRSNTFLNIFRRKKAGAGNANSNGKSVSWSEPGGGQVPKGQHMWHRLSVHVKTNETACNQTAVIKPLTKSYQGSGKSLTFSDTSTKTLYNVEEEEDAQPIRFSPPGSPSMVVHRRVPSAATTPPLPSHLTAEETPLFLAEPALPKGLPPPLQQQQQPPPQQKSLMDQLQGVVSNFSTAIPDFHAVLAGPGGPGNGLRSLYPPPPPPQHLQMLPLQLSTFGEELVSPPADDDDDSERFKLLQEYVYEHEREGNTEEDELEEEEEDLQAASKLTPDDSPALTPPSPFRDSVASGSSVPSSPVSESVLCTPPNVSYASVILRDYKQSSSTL
Experiment [3] shares this target. Kind of experiment: Inhibition of Quisqualate-Induced PI Hydrolysis measured in CHO Metabotropic glutamate receptor 1 Expressing Cells at a concentration of 30 uM; ne means No effect. The experiment is classed as functional. In short, it runs like this:
as §1
Target sequence in this assay (Q13255 whole entry): as the sequence (Q13255 whole entry) above

In experiment [1], `CCOC(=O)[C@]12C[C@H]1/C(=N\O)c1ccccc1O2` registered an IC50 of 1500 nM.
On the same count and under the same terms, as for `CCOC(=O)C12CC1/C(=N\O)c1ccccc1O2` (racemic), the figure is 3400 nM.
In turn, `CCOC(=O)[C@@]12CC1/C(=N\O)c1ccccc1O2` (stereo partly drawn) gave an inhibition in experiment [2] of 53%. In addition, the IC50 entry in experiment [3] is on record as “Not Active”.
Compound `COC(=O)[C@@H](Cc1ccccc1)NC(=O)C12CC1/C(=N\O)c1ccccc1O2` (mixture of isomers) had an IC50 in experiment [1] of 1400 nM.
As to `COC(=O)[C@@H](Cc1ccccc1)NC(=O)[C@@]12C[C@@H]1/C(=N\O)c1ccccc1O2`, the IC50 result in experiment [3] is given as “Not Active”.
Turning to `COC(=O)[C@H](Cc1ccccc1)NC(=O)C12CC1/C(=N\O)c1ccccc1O2` (mixture of isomers), half-maximal inhibition in experiment [1] (IC50) was put at 1200 nM.
Same read-out and setting: as for `COC(=O)[C@H](Cc1ccccc1)NC(=O)[C@]12C[C@H]1/C(=N\O)c1ccccc1O2`, the figure is 430 nM.

As usually defined, the IC50 is the point on the concentration scale where inhibition reaches its midpoint. Read a low IC50 as greater potency. As usually defined, the inhibition is the relative decrease from the control value, in per cent. High values mean a strong effect, low ones a weak effect.
